An excerpt weighted towards active compounds, which were near 4.6% of everything screened.
OX1R antag-1: antagonists of human orexin 1 receptor. O43613. CHO/OX1R cells, Fluo-8 calcium fluorescence, orexin A. inhibition, % at 5 µM. 330,000 tested, 0.43% active;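 active means inhibition above its plate's threshold, mean inhibition of all tested compounds on the plate plus 3 SD, cut at about 37% in these data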
Target sequence (O43613 whole entry, looked up): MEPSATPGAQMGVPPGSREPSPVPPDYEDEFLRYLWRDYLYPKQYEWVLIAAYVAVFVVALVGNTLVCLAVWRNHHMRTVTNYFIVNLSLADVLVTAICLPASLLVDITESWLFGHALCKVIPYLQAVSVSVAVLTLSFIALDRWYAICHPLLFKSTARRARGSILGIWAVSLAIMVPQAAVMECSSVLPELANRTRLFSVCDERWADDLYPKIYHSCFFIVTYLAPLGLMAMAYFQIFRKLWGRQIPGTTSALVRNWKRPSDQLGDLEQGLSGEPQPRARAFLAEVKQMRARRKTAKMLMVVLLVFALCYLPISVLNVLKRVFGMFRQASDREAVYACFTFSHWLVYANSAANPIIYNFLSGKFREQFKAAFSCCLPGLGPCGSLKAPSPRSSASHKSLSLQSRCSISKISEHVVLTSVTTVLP
OX1R antag-2: blocks the human orexin 1 receptor; O43613; OX1R-expressing cells, FRET antagonist read-out; inhibition, % at 6.6 µM; 330,000 tested, 1.8% active; AID 485270; in the data active means inhibition mostly above about 38%, no sharp cut-off; inactive means mostly below about 40%
TAAR1 antag: human TAAR1 antagonism; Q96RJ0; CHO RD-HGA16 TAAR1, Fluo-8 calcium fluorescence, antagonist; inhibition, % at 3 µM; 360,000 tested, 1.5% active; AID 624466;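 active means inhibition above a per-plate cutoff, the mean inhibition of test compounds on that plate plus 3 SD, cut at about 49% in these data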
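Test system: CHO RD-HGA16 cells bearing hTAAR1 | Reagent: β-PEA, EC80 | Compound dosing: 3 µM, single point | Schedule: Dye loading 75 min at 37 °C, then 30 min room temperature | Signal: Calcium fluorescence with Fluo-8 | Evaluation: Percent inhibition of PEA-evoked calcium signal, max/basal emission ratio | Control set: DMSO-only wells and EC80 β-PEA-stimulated wells | Repeats: Singlicate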
CHO parental Ca: signal in parental CHO cells, OX1R antagonist counter-screen; parental CHO-K1, ATP-induced calcium, Fluo-8 fluorescence; inhibition, % at 5.6 µM; 330,000 tested, 0.63% active;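 active means inhibition above that plate's mean sample inhibition plus 3 SD, cut at about 26% in these data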
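test system = CHO parental line | reagent = ATP stimulus | measured by = intracellular calcium via Fluo-8 no-wash fluorescent dye | control set = ATP and no-ATP DMSO wells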
GPR7 antagonist: blocks human GPR7 receptor signaling; inhibition, % at 4.4 µM; 290,000 tested, 1.1% active; GPR7-expressing cells, fluorescence antagonist assay; P48145; in the data active means inhibition above about 16%, passing the limit was not always enough;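 further: cells stimulated with the agonist NPW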
Target sequence (P48145 whole entry, looked up): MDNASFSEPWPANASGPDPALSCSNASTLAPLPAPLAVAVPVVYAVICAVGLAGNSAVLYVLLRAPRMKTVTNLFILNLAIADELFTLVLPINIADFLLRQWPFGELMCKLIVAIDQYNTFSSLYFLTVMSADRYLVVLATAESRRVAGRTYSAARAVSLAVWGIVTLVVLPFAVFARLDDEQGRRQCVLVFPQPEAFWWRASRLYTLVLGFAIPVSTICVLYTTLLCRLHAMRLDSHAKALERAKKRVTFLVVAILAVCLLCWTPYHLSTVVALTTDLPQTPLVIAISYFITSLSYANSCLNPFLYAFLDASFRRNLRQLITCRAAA
TAAR1 ag: human TAAR1 agonism | 360,000 tested, 0.99% active | activation, % at 3 µM | CHO RD-HGA16 TAAR1, Fluo-8 calcium fluorescence; vehicle wells 0%, saturating PEA agonist 100% | Q96RJ0;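 active means activation above the mean activation of all test compounds in the run plus 3 SD, cut at about 38% in these data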
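Benchmarks: low control DMSO, high control PEA (EC100); System: CHO RD-HGA16 cells carrying human TAAR1 plus Gα16; Detection: Fluo-8 fluorescence, 5 s baseline then 140 s kinetic read; Schedule: 17-24 h plating, Fluo-8 75 min 37 °C, 30 min RT; Read-out basis: % activation from peak over basal fluorescence ratio, DMSO-to-PEA scaled.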
TAAR1 nonsel count: nonselective antagonist in TAAR1 antagonist counter-screen; shares compounds with TAAR1 antag; counterscreen cell line, calcium fluorescence, antagonist mode; inhibition, % at 3 µM; 2,400 tested, 77% active; AID 651780; in the data active means inhibition above about 22%;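 further: CHO-Ga16 host cells stimulated with ATP at an EC80 level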
TAAR1 antag conf: human TAAR1 antagonism, confirmed; shares compounds with TAAR1 antag; TAAR1-expressing cells, fluorescence antagonist read-out; inhibition, % at 3 µM; 2,400 tested, 40% active; AID 651785; in the data active means inhibition above about 49%;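 further: CHO-Ga16 host cells challenged with agonist PEA near its EC80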
Ga16 ag counter: counter-screen for TAAR1 antagonists: nonselective Ga16 agonists; shares compounds with TAAR1 antag; Ga16-expressing cells, calcium fluorescence, agonist counterscreen; activation, % at 3 µM; 2,400 tested, 18% active; in the data active means activation above about 12%
TAAR1 ag counter: TAAR1 agonism, antagonist counter-screen; shares compounds with TAAR1 antag; hTAAR1 cell line, fluorescence activation, agonist mode; activation, % at 3 µM; 2,400 tested, 2% active; AID 651955; in the data active means activation above about 37%;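 further: CHO cells stably expressing TAAR1 with calcium dye readout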
Numbers stand for hits; n = inactive; x = no result given.

SMILES	OX1R antag-1	OX1R antag-2	TAAR1 antag	CHO parental Ca	GPR7 antagonist	TAAR1 ag	TAAR1 nonsel count	TAAR1 antag conf	Ga16 ag counter	TAAR1 ag counter
C[C@@H]1CNC(=O)c2c(C(=O)N[C@@H](Cc3c[nH]c4ccccc34)C(=O)OC(C)(C)C)ncn21	x	x	58	x	x	n	30	n	n	n
C#CCOCCOCCOCCNc1nc(N2CCN(C(=O)[C@H](CCCN=C(N)N)n3cc(C(N)[C@@H](C)CC)nn3)CC2)nc(N2CCN(C(=O)[C@H](CCCCN)n3cc([C@@H](N)[C@H](C)CC)nn3)CC2)n1 (stereo not given in full)	n	n	108.5	n	x	n	n	n	n	n
COc1cc2c(cc1NC(=O)COC(=O)Cn1cnc3ccccc31)oc1ccccc12	x	x	49	x	n	n	n	n	n	n
COc1ccc(N(CC(=O)NCCSc2ccccn2)S(=O)(=O)c2ccccc2)cc1Cl	n	n	n	n	n	n	x	x	x	x
O=C(Nc1ccccc1Cl)C1CCN(S(=O)(=O)c2cccc3nonc23)CC1	n	n	n	n	n	n	x	x	x	x
O=C(NC1CC1)c1ccc2c(c1)C1C3CCC(C3)C1C(c1ccccc1)N2 (stereo not given)	n	n	n	n	n	n	x	x	x	x
Cc1ccc(CSCC(=O)Nc2cc(S(=O)(=O)N3CCOCC3)ccc2OCC(F)(F)F)cc1	x	x	81	x	x	n	n	62	n	n
CC1C(=O)N(Cc2cn(CCC3OCCO3)nn2)CCS(=O)(=O)N1Cc1ccc(-c2ccc(Cl)c(Cl)c2)cc1 (stereo not given)	x	x	75	x	x	n	38	n	15	n
CCn1c(NC(=O)c2cccc(Cn3cc(Cl)cn3)c2)nc2ccccc21	n	n	66	n	n	n	26	n	n	n
Cc1cccc(N2CCN(C3=NC(=O)/C(=C\c4cn[nH]c4-c4ccccc4)S3)CC2)c1	n	n	61	n	n	n	41	59	n	n
Cc1c(S(=O)(=O)N(C)C2CCCCC2)c(=O)n(C)c(=O)n1C	n	n	n	n	x	n	x	x	x	x
CCCNC(=O)C1(C)CCN1C(=O)Cc1ccc(C(C)C)cc1 (stereo not given)	x	x	n	x	x	n	x	x	x	x
CCCNC(=O)c1ccccc1NC(=O)c1ccc2c(c1)NC(=O)C(C)S2 (stereo not given)	n	n	59	n	n	n	27	49	n	n
CC(C)Cn1c(N)c(C(=O)COC(=O)c2ccccc2Cl)c(=O)n(C)c1=O	n	n	n	n	n	n	x	x	x	x
Cc1cc(C)c(C)c(S(=O)(=O)N2CCN(C(=O)c3cc(=O)[nH]c4ccccc34)CC2)c1C	n	n	55	n	n	n	34	56	13	n
COCCNC(=O)c1ccc(-c2csc(C)n2)cc1	n	n	n	n	n	n	x	x	x	x
COC(=O)c1cc2c(C(F)(F)F)nn(C)c2s1	n	n	n	n	n	n	x	x	x	x
O=C(NC(=S)NNC(=O)c1ccccc1O)c1cccs1	n	n	n	n	n	n	x	x	x	x
COc1cc(C=O)ccc1OCC(=O)Nc1cccc(S(=O)(=O)N(C)c2ccccc2)c1	n	n	63	n	x	n	35	54	n	n
Cc1ccc(C(C)C)c(OCC(=O)NNC(=O)Cc2ccc(S(=O)(=O)N3CCOCC3)s2)c1	n	n	n	n	x	n	x	x	x	x
CCc1c(C#N)c(SCCC(=O)Nc2ccc(F)cc2)nc2c1C(=O)CC(C)(C)C2	n	n	74	n	n	n	33	72	n	n
O=C(CCN1CCC(c2ccccc2)C1)c1ccccc1 (stereo not given)	n	n	x	n	n	x	x	x	x	x
CCCNC(=O)C1(C)CCCN(Cc2ccccc2F)C1 (stereo not given)	x	x	n	x	x	n	x	x	x	x
CCCCN1C(=O)C(CC(=O)NC2CCCC2)CC(C(=O)N2CCCCCC2)=C1C (stereo not given)	x	x	n	x	x	n	x	x	x	x
COc1ccc(Sc2ccc(NC(=O)c3ccccc3Cl)cc2C#N)cc1	n	n	n	n	n	n	x	x	x	x
SMILES	OX1R antag-1	OX1R antag-2	TAAR1 antag	CHO parental Ca	GPR7 antagonist	TAAR1 ag	TAAR1 nonsel count	TAAR1 antag conf	Ga16 ag counter	TAAR1 ag counter
Nc1nc2n(n1)C(c1ccccc1)CC(c1ccc(F)cc1)N2 (stereo not given)	n	n	n	n	n	n	x	x	x	x
CCOC(=O)c1sc(NC(=O)c2cccs2)cc1C	n	n	n	n	n	n	x	x	x	x
O=S(=O)(N/N=C\C=C\c1ccccc1)c1ccc(Cl)cc1	n	n	n	n	n	n	x	x	x	x
Cc1ccc(/C=C/S(=O)(=O)NCC(=O)OCC(=O)Nc2c(F)cccc2F)cc1	n	n	n	n	x	n	x	x	x	x
COc1ccc(-n2ncc3c(N4CCN(Cc5ccccc5)CC4)ncnc32)cc1	n	n	60	n	n	n	28	50	n	n
CCc1ccccc1S(=O)(=O)Cc1ccc(C(=O)N2CCN(c3ccccn3)CC2)o1	n	n	51	n	n	n	25	n	n	n
Cc1cc(C(=O)OCC(=O)NCc2cccs2)ccc1[N+](=O)[O-]	n	n	n	n	x	n	x	x	x	x
O=C(Nc1ccccc1)c1ccc(CN2CCc3ccccc3C2)cc1	n	n	n	n	n	n	x	x	x	x
CN(C)S(=O)(=O)c1cccc(NC(=O)COc2ccccc2C(=O)NCc2ccccc2)c1	x	x	63	x	x	n	25	n	n	n
O=C(NCc1cccnc1)c1cccs1	n	n	n	n	n	n	x	x	x	x
Cc1ccc(CNC(=O)[C@@H](NC(=O)C2CCN(C(=O)[C@@H]3CCCN3)CC2)C(C)C)cc1	n	n	n	n	n	n	x	x	x	x
N#Cc1cc(NC(=O)c2ccc(Cl)cc2)ccc1Sc1ccccc1	x	x	73	x	x	n	35	n	n	n
CN(CC(=O)Nc1cccc(F)c1)C(=O)c1cc(-c2ccccc2)nc2ccccc12	n	n	72	n	x	n	31	49	n	n
C#CCOCCOCCOCCNc1nc(N2CCOCC2)nc(N2CCN(C(=O)[C@H](C)n3cc(CCC(=O)O)nn3)CC2)n1	x	x	107.1	x	x	n	n	n	n	n
O=C(NCCCN1CCOCC1)c1ccccc1N1C(=O)[C@@H]2Cc3c([nH]c4ccccc34)C(c3ccc(F)cc3)N2C1=O (stereo not given in full)	n	n	73	n	n	n	26	n	n	n
COc1cc(SC)ccc1C(=O)Nc1ccccc1C#N	n	n	50	n	n	n	n	n	n	n

Bioassay records (PubChem BioAssay)
